Positions of bridges follow the written chain, without caps; N, C: chain ends. Non-standard residues stand in square brackets, D forms with d. Residues, ends and D or L forms follow the SMILES beside them. S5 = C=CCCC[C@](C)(N)C(=O)O
Experiments:
[1] = target: T1, Proprotein convertase subtilisin/kexin type 9 (Homo sapiens, UniProt Q8NBP7); experiment: Binding affinity to human PCSK9 by surface plasmon resonance
Summary of the method: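 Recombinant human His-tagged PCSK9 (Gln31–Gln692, HEK293-expressed) at 14 µg/mL amine-coupled onto Ni-NTA chip, ~1000–4000 RU. Buffer 25 mM Tris-HCl, 5 mM CaCl2, 100 mM NaCl, 0.01% P20, pH 7.5, 5% DMSO in running buffer. 25°C. Double-referenced sensorgrams; KD from steady-state equilibrium responses fit to a 4-parameter model, or kinetics fit 1:1.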

[2] = Reversal of LDL uptake in human HepG2 cells at 10 uM for 2 hrs preincubation with PCSK9 followed by LDL addition and measured after 4 hrs by fluorimetry method relative to control; type: functional; conditions: time 6 hrs
Summary of the method: (§1)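 HepG2 cells seeded 40000/well, serum-starved 24 h in DMEM with 5% LPDS. Human His-PCSK9 (20–50 nM) preincubated 30–60 min at room temperature ± compounds (10 µM to 0.0001 µM, 0.1% DMSO). Cells then exposed 2 h at 37°C. LDL-BODIPY added to 10 µg/mL final for 4 h. Fluorescence read at ex 480/em 520 nm. Expressed as % maximal LDL-BODIPY incorporation; EC50 by non-linear fit.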

[3] = Reversal of LDL uptake in human HepG2 cells for 2 hrs preincubation with PCSK9 followed by LDL addition and measured after 4 hrs by fluorimetry method relative to control; type: functional, cell-based; summary of the method: as §1
[4] = Effect on mast cell degranulation in human LAD2 cells assessed as CCL3 release measured after 2 hrs by Luminex bead based assay; type: functional; conditions: for EC50: Homo sapiens, LAD2, 2 h; for Emax: time 2 hrs
Summary of the method: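 LAD2 human mast cells in StemPro 34 medium, 0.2×10^6 cells/well. Supernatant CCL3 quantified by Luminex magnetic bead kit.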

HepG2 = experiment: Cytotoxicity against human HepG2 cells assessed as reduction in cell viability at 0.4 to 10 uM for 48 hrs by SRB assay; type: toxicity, cell-based; conditions: hepg2, 48 h, dose 0.4-10 µM
Summary of the method: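 HepG2 cells seeded 2000/well 24 h before treatment. Compounds at 0.4, 1.1, 3.3 and 10 µM in DMEM, 48 h at 37°C. SRB staining 30 min at 37°C, dye dissolved in 10 mM Tris base, absorbance at 560 nm. Triplicate wells averaged and normalized to untreated cells.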

[5] = target: T1, Proprotein convertase subtilisin/kexin type 9; experiment: Binding affinity to human PCSK9

T1 sequence (Q8NBP7 31-152 limits assumed): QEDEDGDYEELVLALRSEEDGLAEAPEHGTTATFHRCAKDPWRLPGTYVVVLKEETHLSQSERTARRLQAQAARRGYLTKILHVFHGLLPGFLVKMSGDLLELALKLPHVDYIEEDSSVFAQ
T1 sequence (Q8NBP7 153-692 limits assumed): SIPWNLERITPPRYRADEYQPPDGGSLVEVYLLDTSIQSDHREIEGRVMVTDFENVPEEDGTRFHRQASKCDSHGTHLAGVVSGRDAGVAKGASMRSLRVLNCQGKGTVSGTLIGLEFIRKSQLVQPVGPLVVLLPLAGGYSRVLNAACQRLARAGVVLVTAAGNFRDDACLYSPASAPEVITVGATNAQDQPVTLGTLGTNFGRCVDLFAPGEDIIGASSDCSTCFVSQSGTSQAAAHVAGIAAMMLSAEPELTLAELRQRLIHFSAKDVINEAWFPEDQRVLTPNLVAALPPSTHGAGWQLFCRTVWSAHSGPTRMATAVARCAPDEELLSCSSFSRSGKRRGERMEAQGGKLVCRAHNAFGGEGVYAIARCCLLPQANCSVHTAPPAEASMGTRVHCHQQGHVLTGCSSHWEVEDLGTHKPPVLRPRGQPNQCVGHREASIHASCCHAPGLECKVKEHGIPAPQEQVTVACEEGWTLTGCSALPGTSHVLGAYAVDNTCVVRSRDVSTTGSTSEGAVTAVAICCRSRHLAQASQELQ

| Compound | Kd [1] | Activity [2] | EC50 [3] | EC50 [4] | Emax [4] | Activity (HepG2) | Kd [5] |
| --- | --- | --- | --- | --- | --- | --- | --- |
| CC(=O)N[C@H](C(=O)N[C@H](C(=O)N[C@@H](Cc1ccccc1)C(=O)N[C@H](C(=O)N[C@@H](CO)C(=O)N[C@@H](Cc1c[nH]c2ccccc12)C(=O)N[C@@H](CCC(=O)O)C(=O)N[C@@H](CCC(=O)O)C(=O)N[C@@H](Cc1ccc(O)cc1)C(=O)N[C@@H](CC(C)C)C(=O)N[C@@H](CC(=O)O)C(=O)N[C@@H](Cc1c[nH]c2ccccc12)C(=O)N[C@H](C(N)=O)C(C)C)[C@@H](C)O)C(C)C)[C@@H](C)O | 9.7 µM | 56.5% | 6 µM | > 5 µM | 116.7 pg/mL | Non-Toxic | – |
| CC(=O)N[C@@H](Cc1cnc[nH]1)C(=O)N[C@H](C(=O)N[C@@H](Cc1ccccc1)C(=O)N[C@@H](CCCCN)C(=O)N[C@@H](CO)C(=O)N[C@@H](Cc1c[nH]c2ccccc12)C(=O)N[C@H]1CCCCNC(=O)C[C@@H](C(=O)N[C@@H](Cc2c[nH]c3ccccc23)C(=O)N[C@H](C(=O)N[C@@H](CCCCN)C(=O)N[C@@H](CCCCN)C(=O)N[C@@H](CCCCN)C(=O)N[C@@H](CCCCN)C(=O)N[C@@H](CCCCN)C(=O)N[C@@H](CCCCN)C(N)=O)C(C)C)NC(=O)[C@H](CC(C)C)NC(=O)[C@H](Cc2ccc(O)cc2)NC(=O)[C@H](CCC(=O)O)NC1=O)C(C)C (Ac-HVFKSWKEYLDWVKKKKKK-NH2; lactam 7-11) | 0.006 µM | – | 0.175 µM | 2.2 µM | 1483.2 pg/mL | Non-Toxic | – |
| CC(=O)N[C@H](C(=O)N[C@H](C(=O)N[C@@H](Cc1ccccc1)C(=O)N[C@H](C(=O)N[C@@H](CO)C(=O)N[C@@H](Cc1c[nH]c2ccccc12)C(=O)N[C@H]1CCCCNC(=O)C[C@@H](C(=O)N[C@@H](Cc2c[nH]c3ccccc23)C(=O)N[C@H](C(N)=O)C(C)C)NC(=O)[C@H](CC(C)C)NC(=O)[C@H](Cc2ccc(O)cc2)NC(=O)[C@H](CCC(=O)O)NC1=O)[C@@H](C)O)C(C)C)[C@@H](C)O (Ac-TVFTSWKEYLDWV-NH2; lactam 7-11) | 3.9 µM | 52% | – | > 5 µM | 716.6 pg/mL | Non-Toxic | – |
| CC(=O)N[C@H](C(=O)N[C@H](C(=O)N[C@@H](Cc1ccccc1)C(=O)N[C@H](C(=O)N[C@@H](CO)C(=O)N[C@@H](Cc1c[nH]c2ccccc12)C(=O)N[C@@]1(C)CCC/C=C\CCC[C@@](C)(C(=O)N[C@@H](Cc2c[nH]c3ccccc23)C(=O)N[C@H](C(N)=O)C(C)C)NC(=O)[C@H](CC(C)C)NC(=O)[C@H](Cc2ccc(O)cc2)NC(=O)[C@H](CCC(=O)O)NC1=O)[C@@H](C)O)C(C)C)[C@@H](C)O (Ac-TVFTSW[S5]EYL[S5]WV-NH2; staple (Z) 7-11) | 6.5 µM | 42.7% | – | – | – | Non-Toxic | – |
| Ac-HVFNSWEEYLDWV-NH2 | 3.9 µM | 62.4% | – | – | – | Non-Toxic | – |
| Ac-TVFTSWEEYLDWVKKK-NH2 | 1.6 µM | 72.3% | – | – | – | Non-Toxic | 1600 nM |
| Ac-TVFTSWEEYLDWVKKKKKK-NH2 | 0.424 µM | – | – | – | – | Non-Toxic | 424 nM |
